# From PubChem
# Compounds with a hit are over-represented: about 4.8% of the library has one in this group of screens.
# Beta cell apopt: blocks beta cell apoptosis. 0.8% of 300,000 active. protection from apoptosis, % (test concentration not listed). INS-1E cytokine-induced death, ATP luminescence, 48 h; percent of positive-control rescue, neutral wells zero;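 active = Every replicate reaches about 75%, or at least half do and their mean reaches it too, limit read from the data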;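 note: 0% = cytokine-treated negative control wells and 100% = positive control rescue; higher means more ATP so stronger rescue from cytokine killing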
# CHOP UPR activ: activators of apoptotic arm of unfolded protein response (CHOP) | CHO-CHOP luciferase reporter, UPR activation, luminescence; percent of tunicamycin response over DMSO baseline | activation, % at 10 µM | 0.34% of 330,000 active | AID 449763;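 active = at 10 µM dose, activation of 40% or more, normalized to positive control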;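 note: 100% = tunicamycin at 10 µg/mL and 0% = DMSO alone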
#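 Test system: CHO CHOP reporter cells. Input: 500 CHO-CHOP cells per well. Medium: F12 with 10% FBS. Technique: luciferase luminescence. Measure: percent activation relative to tunicamycin control. Dosing: 10 µM compound, 0.5% DMSO. Timing: 16-18 h cell attachment, then 6 h compound exposure, 37 °C.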
# XBP1 UPR activ: adaptive UPR (XBP1) activation. CHO-XBP1 luciferase reporter, IRE1-XBP1 UPR activation, luminescence; percent of tunicamycin response, DMSO as zero. activation, % at 20 µM. 0.33% of 330,000 active;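 active = versus positive control, 20 µM dose yields 30% or more activation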;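 note: 100% = tunicamycin at 10 µg/mL and 0% = DMSO only wells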
#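 Material: CHO cell line with stable XBP1 luciferase reporter; schedule: 16-18 h cell attachment at 37 °C, then 6 h compound exposure; signal: glow luminescence from Steady-Glo reagent; medium: serum-containing F12 medium, 10% FBS; benchmarks: tunicamycin 10 µg/mL and vehicle-only wells; read-out: percent activation relative to tunicamycin reference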
# Mdm2 MdmX PPI: inhibitors of human Mdm2/MdmX interaction. O15151+Q00987. SaOS-2 split-luciferase Mdm2/MdmX complementation, luminescence. inhibition, % at 8 µM. 3% of 330,000 active;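 active = inhibition of at least 50% at 8 µM in the primary screen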
# Target sequence (O15151 whole entry, looked up): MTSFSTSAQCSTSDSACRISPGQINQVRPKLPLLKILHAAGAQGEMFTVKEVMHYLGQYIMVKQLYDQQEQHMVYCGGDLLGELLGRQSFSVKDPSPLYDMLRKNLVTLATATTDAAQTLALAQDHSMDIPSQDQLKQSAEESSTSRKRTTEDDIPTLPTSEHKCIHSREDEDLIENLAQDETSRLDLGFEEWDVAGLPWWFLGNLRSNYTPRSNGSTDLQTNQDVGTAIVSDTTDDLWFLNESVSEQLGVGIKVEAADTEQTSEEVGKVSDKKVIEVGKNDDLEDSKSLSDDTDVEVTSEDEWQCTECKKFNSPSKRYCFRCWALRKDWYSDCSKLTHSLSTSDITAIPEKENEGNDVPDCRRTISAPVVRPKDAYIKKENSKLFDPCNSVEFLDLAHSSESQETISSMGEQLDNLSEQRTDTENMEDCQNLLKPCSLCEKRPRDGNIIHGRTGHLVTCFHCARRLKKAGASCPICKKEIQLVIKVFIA
# Target sequence (Q00987 whole entry, looked up): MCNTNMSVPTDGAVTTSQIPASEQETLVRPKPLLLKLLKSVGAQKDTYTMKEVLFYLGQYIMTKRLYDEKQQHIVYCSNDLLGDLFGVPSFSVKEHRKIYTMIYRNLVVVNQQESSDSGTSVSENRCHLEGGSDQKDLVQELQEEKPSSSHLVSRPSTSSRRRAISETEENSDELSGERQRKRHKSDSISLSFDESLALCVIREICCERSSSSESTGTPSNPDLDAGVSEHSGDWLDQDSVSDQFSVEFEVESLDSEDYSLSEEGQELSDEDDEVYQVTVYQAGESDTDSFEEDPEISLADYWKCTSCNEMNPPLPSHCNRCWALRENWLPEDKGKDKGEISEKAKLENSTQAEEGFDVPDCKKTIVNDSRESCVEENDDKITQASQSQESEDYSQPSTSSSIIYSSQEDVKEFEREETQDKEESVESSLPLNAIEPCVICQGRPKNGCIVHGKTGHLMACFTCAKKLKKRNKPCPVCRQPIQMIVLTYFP
# CSC inhib: cancer stem cell inhibition; 1.1% of 300,000 active; cancer stem cell-like cells viability, luminescence; inhibition, % at 7.5 µM; AID 2717; in the data active = inhibition above about 75%; tested in HMLE shEcad cells
# SKKanGAS inh: SKKanGAS growth inhibition | S. pyogenes SKKanGAS, kanamycin growth, BacTiter-Glo, 6 h | inhibition, % at 7.5 µM | 1.3% of 300,000 active | AID 1662;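 active = mean replicate score, as percent of positive control median, at least 50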;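 note: strain carries kanamycin resistance gene driven by streptokinase promoter and grows in 40 µg/ml kanamycin; loss of luminescence reflects streptokinase promoter inhibition or plain growth inhibition; 0% = median of DMSO wells and 100% = positive control at its reference dose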
# Mdm2 MdmX conf: human Mdm2/MdmX binding inhibition, confirmed; shares compounds with Mdm2 MdmX PPI; luminescent assay; inhibition, % at 8 µM; 55% of 10,000 active; AID 489028; in the data active = inhibition above about 40%
# Full FLuc ctr: inhibits full-length luciferase, flagging false Mdm2/MdmX hits | shares compounds with Mdm2 MdmX PPI | SaOS-2 full-length luciferase counterscreen, luminescence | inhibition, % at 8 µM | 77% of 6,200 active | AID 504607;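 active = mean inhibition at 8 µM reaching about 37%, which flags the compound as non-specific, limit read from the data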;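 note: p53-null SaOS-2 cells with luciferase driven by a doxycycline-inducible promoter; compound on cells about two nights before reading with doxycycline added after day one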
# * = called active by the depositor; . = no result shown.
SMILES,Beta cell apopt,CHOP UPR activ,XBP1 UPR activ,Mdm2 MdmX PPI,CSC inhib,SKKanGAS inh,Mdm2 MdmX conf,Full FLuc ctr
Cc1ccc(-c2cc(-c3ccccc3)cc(-c3ccccc3)[n+]2-c2ccccc2)cc1,121*,29,-4,96*,25,-4,92*,13
O=C(c1cc(C(=O)NCc2ccccc2)c(=O)n(Cc2ccccc2)c1)c1cc(Cl)ccc1O,9,2,-1,56*,49,26,29,.
O=c1[nH]c(=O)n(-c2cccc(Cl)c2)c(O)c1/C=N/c1ccccn1,-7,-2,-4,12,8,-2,.,.
O=C1/C(=C/c2ccccc2)C[C@@]2(O)[C@H]3Cc4ccc(O)c5c4[C@@]2(CCN3CC2CC2)C1O5 (stereo not given in full),.,27,-9,100*,.,.,100*,51*
Cc1cccc(-n2c(O)c(/C=C3/C(c4ccccc4)=Nc4ccccc43)c(=O)[nH]c2=O)c1,19,2,-1,54*,65,-8,57*,36
CC12CCC3C(CC=C4CC(O)CCC43C)C1C/C(=C\c1cccc(F)c1)C2=O (stereo not given),3,-2,1,60*,31,17,20,.
Nc1c(C(=O)NCCc2ccccc2)c2nc3ccccc3nc2n1CCN1CCOCC1,.,-1,3,54*,.,14,28,.
O=c1c(C=NCc2cccs2)c(O)n(C2CCCCC2)c(=O)n1C1CCCCC1,1,-3,-2,27,46,14,.,.
CCN(CC)C(=O)c1ccc(NC(=O)c2c(C)noc2C)cc1,2,19,2,-14,-10,.,.,.
CCOC(=O)c1cccc(-[n+]2c(-c3ccccc3)cc(-c3ccccc3)cc2-c2ccccc2)c1,135*,0,-5,89*,19,-7,50*,33
COc1ccc(/C=C/C(=O)c2c(O)n(CCC3=CCCCC3)c(=O)[nH]c2=O)cc1OC,-5,1,0,69*,7,20,34,.
CN1CCc2cc3c(c4c2C1Cc1ccccc1-4)OCO3 (stereo not given),88*,2,-3,59*,18,4,52*,61*
CN(C)[C@@H]1C(=O)C(C(N)=O)=C(O)[C@@]2(O)C(=O)C3=C(O)c4c(O)cccc4[C@@](C)(O)[C@H]3C[C@@H]12,-2,0,-7,19,-4,1,.,.
CC1CCCC(C)N1/N=C/c1c[nH]c2ccc(Br)cc12 (stereo not given),4,9,-3,52*,.,0,27,.
CCCCCCCCCCCCCCCC[N+](C)(C)C,117*,-1,-3,90*,102*,103*,76*,9
O=c1[nH]c(=O)n(Cc2ccc(F)cc2)c(O)c1C=NCCCO,0,-1,-3,-2,.,-12,.,.
Nc1c(Br)cc([N+](=O)[O-])cc1[N+](=O)[O-],2,-1,1,18,-11,.,.,.
COc1ccc(C[C@H]2NC[C@H](O)[C@H]2OC(C)=O)cc1,51,-7,-11,98*,79*,0,98*,5
COc1ccccc1-n1c(O)c(C=Nc2c(C)n(C)n(-c3ccccc3)c2=O)c(=O)[nH]c1=O,-1,0,-3,6,-5,1,.,.
CCN1CCN(c2ncnc3ccc(Br)cc23)CC1,-8,1,-2,62*,.,1,62*,42*
CCOc1ccc2[nH]c(=O)c(CN(CCO)C3(c4nnnn4C4CCCCC4)CCCCC3)cc2c1,7,0,-2,14,14,2,.,.
CCC(=O)c1ccc(OCC(=O)N2CCN(CC(=O)Nc3ccccc3C(F)(F)F)CC2)cc1,-1,1,-4,23,-17,.,.,.
COC(=O)C1=C(c2cccc(OCc3ccccc3)c2)C[C@@H]2CC[C@H]1N2C(=O)NC1CCN(Cc2ccccc2)CC1,8,3,-2,61*,22,.,40*,71*
C[C@@H]1O[C@@H](O[C@H]2C[C@@H](O)[C@]3(CO)[C@H]4[C@H](O)C[C@]5(C)[C@@H](C6=CC(=O)OC6)CC[C@]5(O)[C@@H]4CC[C@]3(O)C2)[C@H](O)[C@H](O)[C@H]1O,-4,0,-10,83*,95*,-2,80*,12
CCOC(=O)c1cccc(NC(=O)c2c(O)[nH]c(=O)[nH]c2=O)c1,-2,0,-2,2,-6,10,.,.
SMILES,Beta cell apopt,CHOP UPR activ,XBP1 UPR activ,Mdm2 MdmX PPI,CSC inhib,SKKanGAS inh,Mdm2 MdmX conf,Full FLuc ctr
CCCCCC(=O)N[C@@H](c1ccccc1)[C@@H](O)C(=O)O[C@H]1C[C@@]2(O)[C@@H](OC(=O)c3ccccc3)C3[C@](C)(C(=O)[C@H](O)C(=C1C)C2(C)C)[C@@H](OC1OCC(O)C(O)C1O)C[C@H]1OC[C@@]31OC(C)=O (stereo not given in full),7,-4,-3,57*,47,5,60*,52*
FC(F)(F)c1ccc2c(c1)N(CCCN1CCN(CCCl)CC1)c1ccccc1S2,4,27,1,61*,44,11,23,.
FC(F)(F)/C(=N\P(=S)(N1CCOCC1)N1CCOCC1)N1CCOCC1,-4,1,3,8,3,7,.,.
COc1ccc(CC(C)Nc2cccc(F)c2)cc1 (stereo not given),-3,2,-2,-22,-14,7,.,.
COc1ccc(C2=CC(c3ccc(OC)c(OC)c3)c3c(c4ccccc4oc3=O)O2)cc1OC (stereo not given),16,3,8,55*,54,20,65*,66*
CC(=NCCN1CCOCC1)c1c(O)n(C2CCCCC2)c(=O)[nH]c1=O,-2,0,-2,17,-18,-9,.,.
CC/C(=C\C=C\[C@@H]1C=C[C@@H]2CCC[C@H]2[C@@H]1C(=O)c1ccc[nH]1)[C@@H]1O[C@@H]([C@@H](C)C(=O)O)CC[C@@H]1C,35,17,6,84*,90*,131*,74*,37*
CCN(CC)c1ccc(N=Cc2c(O)n(-c3ccc(OC)cc3)c(=O)[nH]c2=O)cc1,-14,1,-3,13,2,16,.,.
CCN1C[C@]2(COC)CC[C@H](OC)[C@@]34C1[C@]1(OCO[C@@]15C[C@H](OC)[C@H]1C[C@@H]3[C@@H]5[C@H]1OC)[C@@H](O)[C@H]24,-9,0,-1,6,0,.,.,.
CCC(C)NC(=O)c1c(N)n(CCCOC)c2nc3ccccc3nc12 (stereo not given),-4,-1,3,16,19,5,.,.
CCOC(=O)C1=C(N)OC2=C(C(=O)CCC2)[C@]12C(=O)N(CC(N)=O)c1ccccc12,-3,3,-2,-3,-14,0,.,.
CN(C)c1ccc(-[n+]2c(-c3ccccc3)cc(-c3ccccc3)cc2-c2ccccc2)cc1,.,31,7,89*,.,-5,95*,23
